UCH37 inh – inhibitors of human UCH37 deubiquitinase, primary screen, biochemical, Ub-AMC cleavage, fluorescence; hit rate 0.33% among 330,000; purified proteasome/UCH37; inhibition, % (concentration not given with the values); Ubiquitin carboxyl-terminal hydrolase isozyme L5 (Homo sapiens), Q9Y5K5;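 active means mean inhibition over replicate wells above about 20%, limit read from the data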
Target sequence (Q9Y5K5 whole entry, looked up): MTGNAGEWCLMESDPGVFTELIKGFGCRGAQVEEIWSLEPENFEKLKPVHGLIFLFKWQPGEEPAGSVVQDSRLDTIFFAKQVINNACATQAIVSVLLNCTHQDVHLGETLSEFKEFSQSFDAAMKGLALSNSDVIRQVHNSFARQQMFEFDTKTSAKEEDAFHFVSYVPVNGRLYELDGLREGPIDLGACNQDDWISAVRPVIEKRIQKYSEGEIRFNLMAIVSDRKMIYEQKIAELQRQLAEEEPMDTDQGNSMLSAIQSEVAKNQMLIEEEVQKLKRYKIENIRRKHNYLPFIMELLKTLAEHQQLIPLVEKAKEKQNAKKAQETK
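Reagent: Ub-AMC substrate; assay system: Proteasome-associated human UCH37 deubiquitinase; controls: no-proteasome and no-compound wells; read-out: % inhibition of Ub-AMC cleavage fluorescence; timing: 30 min preincubation with enzyme, 25 min cleavage at room temperature; signal: AMC fluorescence from Ub-AMC cleavage, excitation 355 nm, emission 460 nm; buffer or medium: Tris-HCl pH 7.4 plus ovalbumin, ATP-MgCl2, DTT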
SENP6 inh – SENP6 protease inhibitors, primary screen, biochemical, luminescence, uHTS | Recombinant SENP6 catalytic domain, aminoluciferin luminescence | inhibition, % at 10 µM | hit rate 1.8% among 330,000;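 active means inhibition above about 50% at the single tested dose, limit read from the data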
SENP8 block-1 – human SENP8 protease inhibitors, primary screen, biochemical, fluorescence, Nedd8 protein substrate, uHTS. Sentrin-specific protease 8 (Homo sapiens), Q96LD8. inhibition, % at 20 µM. hit rate 0.64% among 360,000. recombinant SENP8. AID 602440, 2012; in the data active means inhibition mostly above about 40%, no sharp cut-off; inactive means mostly below about 27%
Target sequence (Q96LD8 whole entry, looked up): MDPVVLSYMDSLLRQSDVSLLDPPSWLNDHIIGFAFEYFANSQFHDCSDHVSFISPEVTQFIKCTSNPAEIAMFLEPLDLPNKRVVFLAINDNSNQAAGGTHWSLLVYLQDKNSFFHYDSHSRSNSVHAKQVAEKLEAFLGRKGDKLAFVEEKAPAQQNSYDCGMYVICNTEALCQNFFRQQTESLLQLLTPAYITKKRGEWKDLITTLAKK
SENP8 block-2 – SENP8 protease inhibitors, primary screen, biochemical, luminescence | Sentrin-specific protease 8 (Homo sapiens), Q96LD8 | purified SENP8, Z-RLRGG-aminoluciferin cleavage | inhibition, % at 10 µM | hit rate 1.2% among 330,000; in the data active means inhibition above about 50%
SENP7 block – SENP7 protease inhibitors, primary screen, biochemical, luminescence, uHTS; recombinant SENP7, Z-RLRGG-aminoluciferin luminescence, 40 min; Sentrin-specific protease 7 (Homo sapiens), Q9BQF6; hit rate 1.5% among 330,000; inhibition, % at 5 µM;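 active means inhibition above about 50% at the single test dose, limit read from the data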
SENP1 FRET inh – human SENP1 catalytic domain inhibitors, primary screen, biochemical, FRET, uHTS. recombinant SENP1 catalytic domain, CyPet-SUMO1-YPet FRET cleavage. hit rate 0.21% among 360,000. inhibition, % at 10 µM. Sentrin-specific protease 1 (Homo sapiens), Q9P0U3. AID 624204, 2012;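 active means inhibition at least 30% at 10 µM, raw YFP signal under a set limit, fluorescence ratio 0.5 to 1.5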
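system = hSENP1 catalytic domain, recombinant | reagent = SFCypet-SUMO1-SFYpet substrate at 25 nM | doses = one dose per compound, 10 µM, 0.5% DMSO | incubation = enzyme reaction for 50 min at room temperature, dark | measured by = FRET, CFP and YFP emission | controls = no-enzyme low, enzyme-DMSO high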
SENP8 confirm – SENP8 protease inhibitors, retest, confirmation, biochemical, luminescence, single concentration | hit rate 40% among 6,200 | shares compounds with SENP7 block | Recombinant SENP8, Z-RLRGG-aminoluciferin luminescence, 60 min | inhibition, % at 12.5 µM | AID 488912, 2010;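 active means mean inhibition across replicates above about 50%, limit read from the data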
SENP6 conf – SENP6 protease inhibitors, confirmation, biochemical, luminescence, single concentration | hit rate 58% among 6,200 | shares compounds with SENP7 block | inhibition, % at 12.5 µM | recombinant SENP6, Z-RLRGG-aminoluciferin luminescence
SENP7 confirm – SENP7 protease inhibitors, retest, confirmation, biochemical, luminescence, single concentration. shares compounds with SENP7 block. recombinant SENP7, Z-RLRGG-aminoluciferin luminescence, 40 min. inhibition, % at 12.5 µM. hit rate 69% among 6,200
Casp3 select – caspase-3 protease inhibitors, confirmation, selectivity assay for SENP inhibitor project, biochemical, single concentration | shares compounds with SENP7 block | purified caspase-3, Z-DEVD-aminoluciferin luminescence, 60 min | inhibition, % at 12.5 µM | hit rate 60% among 6,200 | AID 488918, 2010;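 active means mean inhibition above about 50%, limit read from the data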
SENP luc ctr – counter-screen for SENP inhibitors: luminescence interference. hit rate 39% among 6,200. inhibition, % at 12.5 µM. Pre-incubated SENP8/Z-RLRGG-aminoluciferin, luciferase luminescence interference. AID 488919. shares compounds with SENP7 block;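 active means mean inhibition above about 50% when retested at one dose, limit read from the data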
Large screens that a line does not name were inactive (follow-up assays come after a bar, where shown). A selection: hits, their analogues and other compounds. The true share with any hit is near 2.6%.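 How the source made its calls, unless noted: active means mean inhibition above about 50% in the one-dose retest (limit read from the data); inactive means the rest.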

COc1ccccc1N(CC(=O)NN=Cc1ccc(C(=O)O)cc1)S(=O)(=O)c1ccc(C)cc1	none (no result: SENP6 inh, SENP8 block-1, SENP8 block-2, SENP7 block, SENP1 FRET inh)
Cc1ccc(C)c(Nc2nc(N)c3ccccc3n2)c1	SENP6 inh 58 | SENP8 confirm inactive | SENP6 conf inactive | SENP7 confirm 75 | Casp3 select 65 | SENP luc ctr inactive
COc1ccc(-c2csc(NC(=O)c3ccco3)n2)cc1	SENP6 inh 56 | SENP8 confirm inactive | SENP6 conf inactive | SENP7 confirm 75 | Casp3 select inactive | SENP luc ctr inactive
O=C(NC1CC1)c1ccc(-c2nc3ccccc3s2)s1	SENP6 inh 91, SENP8 block-2 88, SENP7 block 98 | SENP8 confirm 81 | SENP6 conf 95 | SENP7 confirm 102 | Casp3 select 96 | SENP luc ctr inactive
O=C(Nc1ccc2c(c1)OCCO2)c1cccnc1	none
COc1cccc(N=Nc2c(N)[nH][nH]c2=O)c1	none
COc1ccccc1C1Nc2cccc3cccc(c23)N1	SENP6 inh 60 | SENP8 confirm inactive | SENP6 conf inactive | SENP7 confirm inactive | Casp3 select inactive | SENP luc ctr inactive
Cc1sc(NN=Cc2ccco2)nc1-c1ccccc1	none (no result: SENP6 inh, SENP8 block-1, SENP8 block-2, SENP7 block, SENP1 FRET inh)
CCC(=O)Nc1nnc(-c2ccccn2)o1	none
COc1ccc(OCc2cc(C=NNC(=O)c3ccccc3)ccc2OC)cc1	none (no result: SENP6 inh, SENP8 block-1, SENP8 block-2, SENP7 block, SENP1 FRET inh)
COc1ccc(-c2nc3ccccn3c2Cl)cc1	SENP6 inh 97, SENP8 block-2 96, SENP7 block 100 | SENP8 confirm inactive | SENP6 conf 99 | SENP7 confirm 103 | Casp3 select 98 | SENP luc ctr 97
C=CCNC(=O)c1ccc2c3n(nc2c1)-c1ccccc1CO3	SENP6 inh 80, SENP8 block-2 77, SENP7 block 75 | SENP8 confirm 76 | SENP6 conf 75 | SENP7 confirm 94 | Casp3 select 90 | SENP luc ctr 82
COC(=O)c1cccc(-c2noc(-c3ccccc3F)n2)c1	SENP6 inh 64.3, SENP7 block 81.4 | SENP8 confirm inactive | SENP6 conf inactive | SENP7 confirm 65.8 | Casp3 select 56.5 | SENP luc ctr inactive
Cc1cc(C)n(-c2nnc(C)n2N=Cc2ccco2)n1	none (no result: SENP6 inh, SENP8 block-1, SENP8 block-2, SENP7 block, SENP1 FRET inh)
CC(CC(=O)Nc1ccc(Cl)c(Cl)c1)=NNC(=O)C(=O)N1CCCCC1	none (no result: SENP6 inh, SENP8 block-1, SENP8 block-2, SENP7 block, SENP1 FRET inh)
Cc1ccc(C)c(NC(=S)NNC(=O)c2csc3c2CCCC3)c1	none
Oc1ccccc1-c1csc(-c2ccccc2)n1	SENP6 inh 76.4, SENP8 block-2 70.7, SENP7 block 83.4 | SENP8 confirm inactive | SENP6 conf 74.2 | SENP7 confirm 92.1 | Casp3 select inactive | SENP luc ctr inactive
N=c1oc2cc(O)ccc2cc1C(=O)Nc1ccc(F)cc1	SENP6 inh 96, SENP8 block-2 92, SENP7 block 98 | SENP8 confirm 91 | SENP6 conf 94 | SENP7 confirm 100 | Casp3 select 84 | SENP luc ctr 62
c1ccc(C2=NNC(=NC3CC3)SC2)cc1	SENP6 inh 93, SENP8 block-2 94, SENP7 block 93 | SENP8 confirm 96 | SENP6 conf 97 | SENP7 confirm 102 | Casp3 select 98 | SENP luc ctr 95
CCC(=NNc1ccnc2cc(Cl)ccc12)c1ccc(O)cc1	none (no result: SENP6 inh, SENP8 block-1, SENP8 block-2, SENP7 block, SENP1 FRET inh)
Nc1nc(Nc2cccc(F)c2)nc2ccccc12	SENP6 inh 96, SENP8 block-2 88, SENP7 block 90 | SENP8 confirm 96 | SENP6 conf 96 | SENP7 confirm 102 | Casp3 select 91 | SENP luc ctr 96
S=c1[nH]nc(COc2ccccc2)n1N=Cc1ccccc1Cl	none (no result: SENP6 inh, SENP8 block-1, SENP8 block-2, SENP7 block, SENP1 FRET inh)
Cc1ccc(N2C(=O)[C@@H]3[C@H](C2=O)C2CCCN2[C@@H]3C(=O)c2ccccc2)cc1 (some centres undefined)	none
Nc1cccc(-c2cnc3ccccc3n2)c1	SENP6 inh 68, SENP8 block-2 51, SENP7 block 58 | SENP8 confirm inactive | SENP6 conf inactive | SENP7 confirm 78 | Casp3 select 75 | SENP luc ctr inactive
CCOC(=O)c1ccc(Nc2ncccc2[N+](=O)[O-])cc1	SENP7 block 83 | SENP8 confirm inactive | SENP6 conf inactive | SENP7 confirm inactive | Casp3 select 57 | SENP luc ctr inactive
Cc1cc(C)cc(C(=O)NC(=S)Nc2ccc3c(c2)OCCO3)c1	SENP6 inh 83.8 | SENP8 confirm inactive | SENP6 conf inactive | SENP7 confirm inactive | Casp3 select inactive | SENP luc ctr inactive
COC(=O)c1ccc(/C=C/c2nc3ccccc3c(=O)[nH]2)cc1	SENP6 inh 89, SENP8 block-2 85, SENP7 block 96 | SENP8 confirm inactive | SENP6 conf inactive | SENP7 confirm 52 | Casp3 select 63 | SENP luc ctr inactive
Cc1ccccc1/C=C\c1nc2ccccc2c(=O)[nH]1	SENP6 inh 76, SENP8 block-2 69, SENP7 block 85 | SENP8 confirm inactive | SENP6 conf inactive | SENP7 confirm 62 | Casp3 select inactive | SENP luc ctr inactive
O=C(/C=C/c1cccs1)Nc1cccnc1	none
Cc1ccc(C)c(S(=O)(=O)C(C#N)c2nc3ccccc3nc2N2CCCC2)c1 (centres undefined)	SENP6 inh 70, SENP8 block-2 65 | SENP8 confirm inactive | SENP6 conf inactive | SENP7 confirm inactive | Casp3 select inactive | SENP luc ctr inactive
COc1ccccc1N1CCN(N=Cc2cc([N+](=O)[O-])ccc2Cl)CC1	none (no result: SENP6 inh, SENP8 block-1, SENP8 block-2, SENP7 block, SENP1 FRET inh)

Assay outcomes as filed in PubChem BioAssay.
